pIC50: −log10 of the molar value.
Key:
Assay type in all cases: functional, cell-based
HeLa = test: Cytotoxicity against human HeLa cells after 72 hrs by alamar blue assay
Method in brief: (§1)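 Cells seeded at 800–1000 per well (20–25 cells/µL) and left overnight to attach. Compounds were diluted serially from 10 mM DMSO stocks and tested at 8 final concentrations, 50 to 0.39 µM, in triplicate for 72 h. Vehicle control was 0.5% DMSO. Alamar blue was added to 10% final and fluorescence read after 4 h (ex 530, em 560 nm). Viability was expressed as percent of vehicle, and IC50 taken as 50% kill versus control.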

NCI-H460 = test: Cytotoxicity against human H460 cells after 72 hrs by alamar blue assay; conditions: NCI-H460, 72 h; method in brief: as §1
HOP-62 = test: Cytotoxicity against human HOP62 cells after 72 hrs by alamar blue assay; conditions: HOP-62, 72 h; method in brief: as §1
[1] = Cytotoxicity against human H266 cells after 72 hrs by alamar blue assay; conditions: H266, 72 h; method in brief: as §1
LOX IMVI = test: Cytotoxicity against human LOXIMVI cells after 72 hrs by alamar blue assay; method in brief: as §1
M14 = test: Cytotoxicity against human M14 cells after 72 hrs by alamar blue assay; conditions: M14, 72 h; method in brief: as §1
[2] = Cytotoxicity against human 292G cells after 72 hrs by alamar blue assay; method in brief: as §1
A549 = test: Cytotoxicity against human A549 cells after 72 hrs by alamar blue assay; conditions: A549, 72 h; method in brief: as §1
NCI-H1792 = test: Cytotoxicity against human NCI-H1792 cells after 72 hrs by alamar blue assay; conditions: NCI-H1792, 72 h; method in brief: as §1
NCI-H157 = test: Cytotoxicity against human NCI-H157 cells after 72 hrs by alamar blue assay; conditions: NCI-H157, 72 h; method in brief: as §1
[3] = Cytotoxicity against human SKBR cells after 72 hrs by alamar blue assay; method in brief: as §1
Calu-1 = test: Cytotoxicity against human Calu1 cells after 72 hrs by alamar blue assay; conditions: Calu-1, 72 h; method in brief: as §1
NCI-H1299 = test: Cytotoxicity against human NCI-H1299 cells after 72 hrs by alamar blue assay; conditions: NCI-H1299, 72 h; method in brief: as §1
[4] = Cytotoxicity against human M4E cells after 72 hrs by alamar blue assay; method in brief: as §1

Compound	pIC50 (HeLa)	pIC50 (NCI-H460)	pIC50 (HOP-62)	pIC50 [1]	pIC50 (LOX IMVI)	pIC50 (M14)	pIC50 [2]	pIC50 (A549)	pIC50 (NCI-H1792)	pIC50 (NCI-H157)	pIC50 [3]	pIC50 (Calu-1)	pIC50 (NCI-H1299)	pIC50 [4]
COc1cc(/C=C/C(=O)OCCCCCCO[N+](=O)[O-])ccc1O	4.79	< 4.30	< 4.30	< 4.30	< 4.30	< 4.30	< 4.30	4.43	4.31	4.49	4.82	< 4.30	< 4.30	< 4.30
COc1cc(/C=C/C(=O)OCCOc2no[n+]([O-])c2S(=O)(=O)c2ccccc2)ccc1O	< 4.30	< 4.30	< 4.30	< 4.30	< 4.30	< 4.30	< 4.30	< 4.30	< 4.30	< 4.30	< 4.30	< 4.30	< 4.30	< 4.30
COc1cc(/C=C/C(=O)OCCCO[N+](=O)[O-])ccc1OCCCO[N+](=O)[O-]	5.44	< 4.30	< 4.30	< 4.30	< 4.30	< 4.30	< 4.30	4.80	< 4.30	< 4.30	< 4.30	5.85	< 4.30	< 4.30
CC(C)OC(=O)/C=C/c1ccc(O)c(O)c1	5.02	4.98	< 4.30	< 4.30	< 4.30	< 4.30	< 4.30	< 4.30	< 4.30	4.96	4.50	< 4.30	4.51	< 4.30
CC(C)CCOC(=O)/C=C/c1ccc(O)c(O)c1	5.03	4.78	4.80	4.47	5.10	4.51	4.56	5.06	4.50	5.08	4.88	4.69	4.75	4.54
O=C(/C=C/c1ccc(O)c(O)c1)OCCCO[N+](=O)[O-]	5.51	5.48	5.00	< 4.30	4.72	4.61	4.87	4.97	4.74	5.36	5.24	4.97	5.10	4.70
O=C(/C=C/c1ccc(OCCCCCCO[N+](=O)[O-])c(O)c1)OCCCCCCO[N+](=O)[O-]	5.87	< 4.30	< 4.30	< 4.30	< 4.30	< 4.30	< 4.30	< 4.30	< 4.30	< 4.30	4.40	< 4.30	< 4.30	< 4.30
COc1cc(/C=C/C(=O)OCCC(C)C)ccc1O [ISOPENTYL FERULATE]	< 4.30	4.35	4.51	4.32	4.32	4.34	4.32	4.36	4.42	4.40	4.38	4.49	4.50	4.52
CCOC(=O)/C=C/c1ccc(O)c(O)c1 [ETHYL CAFFEATE]	5.71	4.88	4.90	< 4.30	5.21	5.01	5.28	5.14	4.74	5.12	5.38	4.76	5.31	4.95
COc1cc(/C=C/C(=O)OCC(C)C)ccc1O	4.54	< 4.30	< 4.30	4.45	< 4.30	< 4.30	< 4.30	4.46	< 4.30	4.55	4.35	< 4.30	4.42	< 4.30
COc1cc(/C=C/C(=O)OC/C=C/CO[N+](=O)[O-])ccc1O	6.00	5.30	5.29	5.01	5.63	5.41	4.66	5.23	5.31	5.37	5.19	5.61	5.63	5.03

— ChEMBL document CHEMBL2086326, “Biological activity evaluation and structure-activity relationships analysis of ferulic acid and caffeic acid derivatives for anticancer” (Bioorg Med Chem Lett, 2012)
